From ChEMBL document CHEMBL1131506, “Development of a binding model to protein tyrosine kinases for substituted pyrido[2,3-d]pyrimidine inhibitors” (J Med Chem, 1998)

Tests used:
[1] = target: Fibroblast growth factor receptor (Homo sapiens, UniProt P22607+P11362+P22455+P21802); test: Inhibitory concentration of compound against human fibroblast growth factor receptor; assay type: protein assay
[2] = target: Platelet-derived growth factor receptor (Mus musculus, UniProt P05622+P26618); test: Inhibitory concentration of compound against mouse Platelet-derived growth factor receptor
[3] = target: Proto-oncogene tyrosine-protein kinase Src (Gallus gallus, UniProt P00523); test: Inhibition of chicken c-Src tyrosine kinase
How it was run: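 Recombinant avian c-Src expressed in baculovirus-infected insect cells, immunopurified on polystyrene beads carrying a covalently linked Src-specific monoclonal antibody. The enzyme-bead suspension was assayed in vitro with 40 µM ATP, measuring 32P-phosphate transfer into a trichloroacetic acid-precipitable random glutamate/tyrosine (4:1) copolymer. The IC50 was in µM.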

[4] = target: Epidermal growth factor receptor (Homo sapiens, UniProt P00533); test: Inhibition of human epidermal growth factor receptor
Sequence of Epidermal growth factor receptor (P00533 whole entry): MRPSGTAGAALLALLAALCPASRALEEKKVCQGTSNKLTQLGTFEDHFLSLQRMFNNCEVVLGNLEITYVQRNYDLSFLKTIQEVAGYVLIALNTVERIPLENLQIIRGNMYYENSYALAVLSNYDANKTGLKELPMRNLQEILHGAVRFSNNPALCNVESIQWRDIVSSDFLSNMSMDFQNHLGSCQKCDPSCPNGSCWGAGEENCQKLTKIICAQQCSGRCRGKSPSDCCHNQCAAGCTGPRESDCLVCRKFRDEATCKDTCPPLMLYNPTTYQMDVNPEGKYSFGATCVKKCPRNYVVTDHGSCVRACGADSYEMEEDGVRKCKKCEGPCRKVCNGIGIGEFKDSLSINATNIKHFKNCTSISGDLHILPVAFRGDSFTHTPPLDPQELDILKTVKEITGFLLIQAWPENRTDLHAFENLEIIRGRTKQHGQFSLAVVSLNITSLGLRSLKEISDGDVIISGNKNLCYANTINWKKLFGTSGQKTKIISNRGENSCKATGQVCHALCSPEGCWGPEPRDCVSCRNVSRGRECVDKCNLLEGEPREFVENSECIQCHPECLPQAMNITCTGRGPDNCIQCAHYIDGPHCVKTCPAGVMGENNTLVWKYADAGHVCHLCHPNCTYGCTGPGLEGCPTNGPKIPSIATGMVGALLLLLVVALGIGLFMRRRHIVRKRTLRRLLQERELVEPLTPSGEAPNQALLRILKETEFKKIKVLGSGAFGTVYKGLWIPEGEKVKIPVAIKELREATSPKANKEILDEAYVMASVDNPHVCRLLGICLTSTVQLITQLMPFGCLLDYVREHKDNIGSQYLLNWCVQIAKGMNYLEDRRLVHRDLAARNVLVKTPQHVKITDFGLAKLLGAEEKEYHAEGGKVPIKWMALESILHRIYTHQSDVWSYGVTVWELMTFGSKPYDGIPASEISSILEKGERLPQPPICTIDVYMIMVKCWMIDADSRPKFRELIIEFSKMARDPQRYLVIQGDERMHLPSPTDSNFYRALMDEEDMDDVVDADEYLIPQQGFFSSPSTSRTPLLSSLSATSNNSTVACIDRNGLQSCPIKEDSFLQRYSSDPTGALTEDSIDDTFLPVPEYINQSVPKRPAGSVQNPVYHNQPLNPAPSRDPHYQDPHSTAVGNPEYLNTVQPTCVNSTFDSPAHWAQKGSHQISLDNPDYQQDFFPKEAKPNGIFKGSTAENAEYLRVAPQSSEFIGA

Structure (SMILES)	IC50 [1] [µM]	IC50 [2] [µM]	IC50 [3] [µM]	IC50 [4] [µM]
CC(C)(C)NC(=O)Nc1nc2nc(N)ncc2cc1-c1cc(C(F)(F)F)cc(C(F)(F)F)c1	> 50	> 50	> 50	–
Cn1c(=O)c(-c2c(Cl)cccc2Cl)cc2cncnc21	> 50	> 50	> 10	> 50
COc1ccc(NC(=O)Nc2nc3nc(NCCCN4CCN(C)CC4)ncc3cc2-c2c(Cl)cccc2Cl)cc1	–	–	0.028	0.72
CN1CCN(c2ccc(Nc3ncc4cc(-c5c(Cl)cccc5Cl)c(=O)n(C)c4n3)cc2)CC1	0.051	0.115	–	–
CN(C)c1cc(-c2cc3cnc(N)nc3nc2NC(=O)NC(C)(C)C)cc(N(C)C)c1	> 16	> 50	> 50	–
COc1cc(OC)cc(-c2cc3cnc(N)nc3n(C)c2=O)c1	0.126	43.1	> 50	–
CN1CCN(CCCNc2ncc3cc(-c4c(Cl)cccc4Cl)c(NC(=O)NC4CCCCC4)nc3n2)CC1	–	–	–	0.88
CCOc1cc(OCC)cc(-c2cc3cnc(N)nc3nc2NC(=O)NC(C)(C)C)c1	1.65	> 50	> 50	–
Cn1c(=O)c(-c2c(Cl)cccc2Cl)cc2cnc(Nc3ccc(CC(=O)O)cc3)nc21	0.061	0.07	0.01	–
COc1cc(OC)cc(-c2cc3cnc(N)nc3nc2NC(=O)NC(C)(C)C)c1	–	–	> 50	–
CN(C)c1ncc2cc(-c3c(Cl)cccc3Cl)c(=O)n(C)c2n1	> 50	> 50	> 50	> 50
CN1CCN(CCCNc2ncc3cc(-c4c(Cl)cccc4Cl)c(=O)n(C)c3n2)CC1	0.348	2.7	0.237	–
Cc1ncc2cc(-c3c(Cl)cccc3Cl)c(=O)n(C)c2n1	> 50	> 50	> 50	> 50
CN1CCN(CCCNc2ncc3cc(-c4c(Cl)cccc4Cl)c(NC(=O)NCc4ccccc4)nc3n2)CC1	–	–	0.03	0.98
CCN(CC)CCOc1cccc(Nc2ncc3cc(-c4c(Cl)cccc4Cl)c(=O)n(C)c3n2)c1	–	–	0.009	–
